Structures are written as SMILES. Residues, ends and D or L forms follow the SMILES beside them. *: point of attachment. Boc = CC(C)(C)OC(=O)*

The term IC50 denotes the concentration that inhibits the measured activity by half. A higher IC50 goes with weaker potency in that assay. The ED50 is the midpoint of the dose-response relation. A high value points to a need for a large dose.

The test system of assay [1] is Rattus norvegicus. Kind of assay: Compound was tested in vivo for activity against gastrin induced acid secretion in rat; antagonist. The format is functional, organism-based. The following applies: filed as antagonist. The method, boiled down: (§1)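 In anaesthetized rats, peptide in alkaline aqueous solution was given as an iv bolus at various doses together with 80 pmol (Leu15)-HG-17 (submaximal dose). pH was recorded for 40 min. For each dose, H+ output with peptide plus gastrin was divided by output with gastrin alone and expressed as percent inhibition.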

Assay [2] can be described thus: Compound was tested in vitro for inhibition of [125I](Leu15)-HG-17 binding to isolated gastric mucosal cells. The format is tissue-based, Rattus norvegicus, Gastric mucosa. The essentials:
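Fundic mucosal cells, dispersed by collagenase/EDTA (about 45% parietal cells, 95% viable), were incubated at 5 × 10^6 cells/mL in Earle's medium without bicarbonate (10 mM Hepes, 0.2% BSA, pH 7.4). Incubation was with 20 pM [125I]-(Leu15)-HG-17 for 30 min at 37 °C across a range of peptide concentrations. Nonsaturable binding was taken with 1 × 10^-6 M unlabeled (Nle11)-HG-13. Quadruplicate determinations.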

Assay [3] concerns Rattus norvegicus. The assay can be described thus: Compound was tested in vivo for activity against gastrin induced acid secretion in rat. The format is functional. The essentials: as §1
In assay [4] the test system is Rattus norvegicus. The assay can be described thus: Compound was tested in vivo for activity against gastrin induced acid secretion in rat; agonist. The format is functional, organism-based. The following applies: filed as agonist.

For the compound `CC(C)C[C@H](NC(=O)[C@H](Cc1c[nH]c2ccccc12)NC(=O)OC(C)(C)C)C(=O)N[C@H](CN[C@@H](Cc1ccccc1)C(N)=O)CC(=O)O`, the Activity result in assay [1] is “Antagonist”. Also, the IC50 in assay [2] stood at 5000 nM. Further, the 50% effect level in assay [3] (ED50) was put at a dose of 15 mg/kg.

Consider `CC(C)C[C@@H](CN[C@@H](CC(=O)O)C(=O)N[C@@H](Cc1ccccc1)C(N)=O)NC(=O)[C@H](Cc1c[nH]c2ccccc12)NC(=O)OC(C)(C)C`, for which the Activity entry in assay [1] was “Antagonist”. In assay [2], the IC50 is 250 nM. For the same compound, in assay [3], the ED50 is 0.3 mg/kg.

`CC(C)C[C@H](NC(=O)[C@H](Cc1c[nH]c2ccccc12)NC(=O)OC(C)(C)C)C(=O)N[C@@H](CC(=O)O)C(=O)N[C@@H](Cc1ccccc1)C(N)=O` (Boc-WLDF-NH2) registered an IC50 in assay [2] of 500 nM. The Activity entry in assay [4] was “Agonist”.

In the case of `CC(C)C[C@H](NC[C@H](Cc1c[nH]c2ccccc12)NC(=O)OC(C)(C)C)C(=O)N[C@@H](CC(=O)O)C(=O)N[C@@H](Cc1ccccc1)C(N)=O`, the IC50 in assay [2] worked out at 300 nM. Moreover, in assay [4], the Activity result was “Agonist”.

The values above are taken from ChEMBL document CHEMBL1122872, “Synthesis and biological activities of some pseudo-peptide analogues of tetragastrin: the importance of the peptide backbone” (J Med Chem, 1985).
